For experiment [1], the system named is U-937. The experiment in a line: Induction of apoptosis in human U937 cells assessed as necrotic cells at 20 x GI50 concentration incubated for 24 hrs by annexin V-FITC and propidium iodide staining based flow cytometry (reference value: 10.30 %). The experiment is classed as functional. (In general: A flow cytometer gives signals particle by particle.)
Experiment [2] concerns MV4-11. The experiment in a line: Induction of apoptosis in human MV4-11 cells assessed as necrotic cells at 1 x GI50 concentration incubated for 48 hrs by annexin V-FITC and propidium iodide staining based flow cytometry (reference value: 0.45 %). The experiment is classed as functional.
Experiment [3] deals with Receptor-type tyrosine-protein kinase FLT3 (Homo sapiens) (UniProt P36888). The experiment in a line: Inhibition of FLT3-mediated signalling pathway in human MV4-11 cells assessed as increase in cleaved PARP expression upto 20 x GI50 concentration incubated for 6 hrs by western blot analysis. The class given is cell-based. In outline: (§1)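 Cells lysed in phosphate lysis buffer with protease inhibitors and protein quantified. Western blots probed phospho and total STAT5, AKT, ERK, S6RP and eIF4E, plus full-length and cleaved PARP and caspase-3, with β-actin as loading control. At least two independent experiments.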
On the technique in general: Immunoblotting shows a protein as a band on a membrane.

Experiment [4] deals with MV4-11. The experiment in a line: Induction of apoptosis in human MV4-11 cells assessed as early apoptotic cells at 1 x GI50 concentration incubated for 24 hrs by annexin V-FITC and propidium iodide staining based flow cytometry (reference value: 2.12 %). The experiment is classed as functional.
Experiment [5] concerns MV4-11. The experiment in a line: Induction of apoptosis in human MV4-11 cells assessed as early apoptotic cells at 20 x GI50 concentration incubated for 48 hrs by annexin V-FITC and propidium iodide staining based flow cytometry (reference value: 1.08 %). The class given is functional.
For a further experiment, the target named is CDK7/Cyclin H/MNAT1 (Homo sapiens, UniProt P50613). The experiment in a line: Inhibition of CDK7/cyclin H/MAT1 (unknown origin) using HYSPTSPSYSPTSPSYSPTSPSKKKK-O substrate incubated for 120 mins measured after 40 mins incubation under dark by ADP-glo based luminescence assay. The experiment is classed as protein-complex assay. A digest of the protocol:
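In-house ADP-Glo assay with 2 mM DMSO stocks. Kinases were CDK1/cyclin B at 1 nM, CDK2/cyclin E1 at 10 nM and CDK7/cyclin H/MAT1 at 40 nM. Substrate was histone 1 for CDK1 and CDK2, and a RNA pol II CTD peptide for CDK7. Compound at 8–10 concentrations, 1:3 serial, final DMSO 0.5%. Reactions ran 60–120 min at room temperature, then ADP-Glo reagent 40 min in the dark, then detection reagent 40 min, read by luminescence. Ki was derived from IC50 by Cheng-Prusoff.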
Background: ADP-Glo turns the ADP formed in a reaction into a luminescent signal.

Experiment [6] has as its system MV4-11. The experiment in a line: Induction of apoptosis in human MV4-11 cells assessed as early apoptotic cells at 20 x GI50 concentration incubated for 24 hrs by annexin V-FITC and propidium iodide staining based flow cytometry (reference value: 2.12 %). The experiment is classed as functional.
The test system of experiment [7] is MV4-11. The experiment in a line: Induction of apoptosis in human MV4-11 cells assessed as necrotic cells at 1 x GI50 concentration incubated for 24 hrs by annexin V-FITC and propidium iodide staining based flow cytometry (reference value: 0.75 %). The experiment is classed as functional.
Experiment [8] addresses Receptor-type tyrosine-protein kinase FLT3 (Homo sapiens) (UniProt P36888). The experiment in a line: Inhibition of FLT3-mediated signalling pathway in human MV4-11 cells assessed as inhibition of ERK phosphorylation upto 20 x GI50 concentration incubated for 6 hrs by western blot analysis. The experiment is classed as cell-based. In outline: as §1
In experiment [9] the test system is MV4-11. The experiment in a line: Antiproliferative activity against human MV4-11 cells incubated for 72 hrs by resazurin assay. The experiment is classed as functional. In outline:
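Cells seeded and pre-incubated 24 h at 37 °C, 5% CO2, then given a five-fold dilution series of compound (from 10 mM DMSO stock) in medium, in triplicate. Resazurin added after 72 h exposure, 4 h in dark at 37 °C. Fluorescence read at 570/585 nm, normalised to DMSO vehicle. GI50 by non-linear regression; mean ± SD of at least two replicates.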

The subject of experiment [10] is MV4-11. The experiment in a line: Induction of apoptosis in human MV4-11 cells assessed as viable cells at 20 x GI50 concentration incubated for 24 hrs by annexin V-FITC and propidium iodide staining based flow cytometry (reference value: 84.68 %). The class given is functional.
For experiment [11], the system named is U-937. The experiment in a line: Induction of apoptosis in human U937 cells assessed as late apoptotic cells at 1 x GI50 concentration incubated for 48 hrs by annexin V-FITC staining based flow cytometry (reference value: 9.82 %). The class given is functional.
Experiment [12] concerns the target Receptor-type tyrosine-protein kinase FLT3 (Homo sapiens, UniProt P36888, ITD). The experiment in a line: Inhibition of FLT3 ITD mutant (unknown origin) using Glu/Tyr peptide substrate incubated for 80 mins measured after 40 mins incubation under dark by ADP-glo based luminescence assay.
Experiment [13] concerns MV4-11. The experiment in a line: Induction of apoptosis in human MV4-11 cells assessed as late apoptotic cells at 5 x GI50 concentration incubated for 24 hrs by annexin V-FITC and propidium iodide staining based flow cytometry (reference value: 12.45 %). The experiment is classed as functional.
The test system of experiment [14] is U-937. The experiment in a line: Induction of apoptosis in human U937 cells assessed as early apoptotic cells at 1 x GI50 concentration incubated for 24 hrs by annexin V-FITC and propidium iodide staining based flow cytometry (Rvb =1.81 %). The class given is functional.
Experiment [15] concerns MV4-11. The experiment in a line: Induction of apoptosis in human MV4-11 cells assessed as necrotic cells at 20 x GI50 concentration incubated for 48 hrs by annexin V-FITC and propidium iodide staining based flow cytometry (reference value: […] %). The class given is functional.
For experiment [16], the system named is MV4-11. The experiment in a line: Induction of apoptosis in human MV4-11 cells assessed as late apoptotic cells at 10 x GI50 concentration incubated for 48 hrs by annexin V-FITC and propidium iodide staining based flow cytometry (reference value: 6.59 %). The experiment is classed as functional.
Experiment [17] relates to U-937. The experiment in a line: Induction of apoptosis in human U937 cells assessed as late apoptotic cells at 20 x GI50 concentration incubated for 24 hrs by annexin V-FITC and propidium iodide staining based flow cytometry (reference value: […] %). The experiment is classed as functional.
The test system of experiment [18] is U-937. The experiment in a line: Induction of apoptosis in human U937 cells assessed as necrotic cells at 5 x GI50 concentration incubated for 24 hrs by annexin V-FITC and propidium iodide staining based flow cytometry (reference value: 1.10 %). The class given is functional.
Experiment [19] in a line: Inhibition of FLT3 ITD-W51 mutant (unknown origin) incubated for 120 mins by ADP-glo based luminescence assay. More on the design: species or system Homo sapiens.

The source made the active and inactive calls. The rule behind the calls is not given here. Some results are limits rather than exact numbers.

Sequence of Receptor-type tyrosine-protein kinase FLT3 (Homo sapiens) (P36888 whole entry): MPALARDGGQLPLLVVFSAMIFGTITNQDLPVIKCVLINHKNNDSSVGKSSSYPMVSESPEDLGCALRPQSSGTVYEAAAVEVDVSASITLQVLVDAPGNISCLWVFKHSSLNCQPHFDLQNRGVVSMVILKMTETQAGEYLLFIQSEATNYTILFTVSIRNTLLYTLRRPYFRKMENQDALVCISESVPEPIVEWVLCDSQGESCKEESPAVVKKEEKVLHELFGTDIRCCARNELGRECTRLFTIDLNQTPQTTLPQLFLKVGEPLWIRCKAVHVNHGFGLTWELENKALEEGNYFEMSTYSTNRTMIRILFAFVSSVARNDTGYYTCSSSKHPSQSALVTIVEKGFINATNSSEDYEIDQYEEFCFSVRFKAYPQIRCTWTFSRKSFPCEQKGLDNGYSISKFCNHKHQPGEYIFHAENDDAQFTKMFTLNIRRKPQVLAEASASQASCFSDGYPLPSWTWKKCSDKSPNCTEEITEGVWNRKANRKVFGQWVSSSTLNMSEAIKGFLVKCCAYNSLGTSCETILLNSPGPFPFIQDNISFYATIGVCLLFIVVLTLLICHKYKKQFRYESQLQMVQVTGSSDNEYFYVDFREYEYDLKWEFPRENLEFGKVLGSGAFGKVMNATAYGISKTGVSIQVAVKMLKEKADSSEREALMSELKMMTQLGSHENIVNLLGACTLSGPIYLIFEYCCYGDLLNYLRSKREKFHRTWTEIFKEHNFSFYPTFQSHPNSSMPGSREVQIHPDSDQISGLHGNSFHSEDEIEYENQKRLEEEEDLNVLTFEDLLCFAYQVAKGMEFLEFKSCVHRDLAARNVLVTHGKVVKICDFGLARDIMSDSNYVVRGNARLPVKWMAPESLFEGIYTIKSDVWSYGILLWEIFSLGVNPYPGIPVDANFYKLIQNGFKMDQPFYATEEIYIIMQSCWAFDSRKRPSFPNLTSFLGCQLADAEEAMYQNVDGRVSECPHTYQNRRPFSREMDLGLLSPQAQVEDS
Sequence of Receptor-type tyrosine-protein kinase FLT3 (P36888 whole entry, looked up, stated change not applied): as the sequence (P36888 whole entry) above
Sequence of CDK7/Cyclin H/MNAT1 (P51946 whole entry): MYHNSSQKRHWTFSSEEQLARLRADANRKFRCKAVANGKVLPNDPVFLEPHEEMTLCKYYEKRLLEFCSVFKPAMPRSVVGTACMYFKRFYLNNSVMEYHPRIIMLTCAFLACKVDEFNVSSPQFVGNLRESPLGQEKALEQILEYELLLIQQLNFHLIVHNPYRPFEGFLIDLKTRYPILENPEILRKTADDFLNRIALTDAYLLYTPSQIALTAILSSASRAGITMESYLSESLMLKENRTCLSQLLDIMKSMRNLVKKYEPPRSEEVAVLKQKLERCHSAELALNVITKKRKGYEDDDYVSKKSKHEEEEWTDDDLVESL
Sequence of CDK7/Cyclin H/MNAT1 (P50613 whole entry): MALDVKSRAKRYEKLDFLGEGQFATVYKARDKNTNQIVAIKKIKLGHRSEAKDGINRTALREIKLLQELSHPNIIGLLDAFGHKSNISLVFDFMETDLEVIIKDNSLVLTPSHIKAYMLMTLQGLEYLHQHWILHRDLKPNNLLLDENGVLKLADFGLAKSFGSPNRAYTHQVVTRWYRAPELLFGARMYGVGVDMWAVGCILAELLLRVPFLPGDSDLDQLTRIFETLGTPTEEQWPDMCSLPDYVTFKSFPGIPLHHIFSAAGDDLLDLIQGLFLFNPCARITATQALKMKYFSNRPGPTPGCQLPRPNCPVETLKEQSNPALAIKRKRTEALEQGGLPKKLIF
Sequence of CDK7/Cyclin H/MNAT1 (P51948 whole entry, further chain): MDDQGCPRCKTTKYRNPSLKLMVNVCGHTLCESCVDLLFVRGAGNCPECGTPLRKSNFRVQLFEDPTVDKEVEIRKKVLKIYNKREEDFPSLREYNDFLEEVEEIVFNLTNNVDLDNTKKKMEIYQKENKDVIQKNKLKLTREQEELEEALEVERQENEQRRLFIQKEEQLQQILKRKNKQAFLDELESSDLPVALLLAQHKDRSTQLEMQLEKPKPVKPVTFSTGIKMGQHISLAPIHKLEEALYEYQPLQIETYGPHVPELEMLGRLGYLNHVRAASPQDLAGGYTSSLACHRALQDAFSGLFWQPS

For `CC(=O)N1CCN(c2ccc(Nc3nccc(-c4cn(C)c5ncccc45)n3)cc2)CC1`, the Activity in the experiment with U-937 [1] came to 10.43%; with MV4-11 [2], 0.8%; with MV4-11 [4], 2.16%; in the experiment with MV4-11 [5], 2.17%; in the experiment on MV4-11 [6], 3.51%; with MV4-11 [7], 1.74%. In addition, the Activity stood at 73.52% with MV4-11 [10]; 9.22% with U-937 [11]; 16.42% with MV4-11 [13]; 2.41% with U-937 [14]; 32.08% with MV4-11 [15]; 23.5% in the experiment with MV4-11 [16]. The Activity worked out at 1.64% in the experiment with U-937 [17] and 1.7% in the experiment on U-937 [18]. In experiment [3], the result was Active. Also, the Ki at CDK7/Cyclin H/MNAT1 was > 5 µM; in experiment [12] it was 2 nM; in experiment [19], 84 nM. Also, the inhibition result in experiment [8] was “Active”. This compound also came in with a GI50 with MV4-11 [9] of 74 nM.

Broadly, the Ki is a measure of affinity in units of concentration, obtained from inhibition or displacement. A high value points to a looser hold on the target. As usually defined, the GI50 is the concentration at which growth is held to half of that of the control. Higher therefore signals lower sensitivity of the cells.

For the origin of these results see ChEMBL document CHEMBL4813946, “Discovery of novel 4-azaaryl-N-phenylpyrimidin-2-amine derivatives as potent and selective FLT3 inhibitors for acute myeloid leukaemia with FLT3 mutations” (Eur J Med Chem, 2021).
